Laboratory results published in the EternaBench riboswitch data.

Test system: MS2 coat protein
Assay: apparent Kd, MS2 coat protein; higher = weaker binding; RNA-MaP array; FMN 200 µM where present
In short: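 Designs on Illumina sequencing-chip clusters, transcribed by stalled E. coli RNA polymerase, were exposed to SNAP-549-labelled MS2 coat protein in doubling steps from 0.7 or 1.5 nM up to 3 µM, without and then with constant ligand. The buffer held 100 mM Tris-HCl pH 7.5, 80 mM KCl, 4 mM MgCl2, BSA, DTT, yeast tRNA and Tween-20. Apparent Kd values are medians of filtered per-cluster binding-curve fits to green signal normalised to red-channel RNA signal and control-cluster median Fmax.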

[1] = designed as: OFF switch for flavin mononucleotide, no ligand
[2] = ligand present: flavin mononucleotide, designed as: OFF switch for flavin mononucleotide
[3] = designed as: ON switch for flavin mononucleotide, no ligand
[4] = ligand present: flavin mononucleotide, designed as: ON switch for flavin mononucleotide

| Sequence | apparent Kd [1] | apparent Kd [2] | apparent Kd [3] | apparent Kd [4] |
| --- | --- | --- | --- | --- |
| UGUGCAUCAGGAUAUAUGUGGCGACCGUGAGGUCGAAGGUUACAUGAGGAUCACCCAUGUAGAAGGGAUGUACU | 0.0633 µM | 0.187 µM | – | – |
| UGUGUAACGGAGGAUAUAGGACUUCAACGAAGACUAGAAGGCCGAACAUGAGGAUCACCCAUGUGGUCCUCCGU | 0.0119 µM | 0.0149 µM | – | – |
| UGUGUGUGGGCAGGAUAUGCAUGAAUAUGUAUGAUGUAGUGUGAUGUAACAUGAGGAUCACCCAUGUAGAAGGGCCGGUGUAUG | 0.0945 µM | 0.122 µM | – | – |
| UGUGUUAUCGGAGGAUAUCGAUAUCAAACAUGAGGAUCACCCAUGUUGAGGAUCACCCAUGUCUACGAGAAGGCCGGCGUACUC | – | – | 0.0452 µM | 0.0506 µM |
| UGUGUUUUUGUGAGGAUAUACUGUUUGUUUUGUUUGUAGAAGGUACAUGAGGAUCACCCAUGUUGUGUUUGGUU | 0.0375 µM | 0.0293 µM | – | – |
| UGUUAAUUGUAGAAGGGUGACAUGAGGAUCACCCAUGUACUAAUGCGAUUUACGGCGCAUGUUCCACAGGAUAUACAGUUGAGU | – | – | 1.27 µM | 0.274 µM |
| UGUUACUAGUAAGGAUAUACUUGCAAUUAGCUUGUAGAAGGUACAGUCUUUUGUAUAACAUGUUUACAUGAGGAUCACCCAUGU | – | – | 0.0104 µM | 0.00905 µM |
| UGUUGUAGUACAGGAUAUGCGGUGGAUUCGGACAUGAGGAUCACCCAUGUGCCUUUAUAACGUCUGCAGAAGGGUGAAAGAACG | – | – | 0.5 µM | 0.13 µM |
| UGUUGUAUUACAGGAUAUCUAUGAUUUUUAUCUAGAGAAGGGUAUUCACAUGAGGAUCACCCAUGUAUAUACGAGGAAGUUGUG | – | – | 0.0312 µM | 0.0306 µM |
| UGUUGUAUUACAGGAUAUCUAUUGUAUUUAUUUAGAGAAGGGUAUUCACAUGAGGAUCACCCAUGUAUAUACGAGGAAGUUGUG | – | – | 0.0639 µM | 0.0708 µM |
| UGUUGUGAACAGAACAUGAGGAUCACCCAUGUGCACUCGUGUAAGGAUAUACAAUCGUAUGGAAAGUAGAAGGUACUAAUUAUG | – | – | – | 0.12 µM |
| UUAAAUCAUGUAGGAUAUGCAUGGCGAAGCUACGCAGAAGGACAUGAGGAUCACCCAUGUUAUAGCUACCGAAUAAGGUGGCAA | – | 0.224 µM | – | – |
| UUAACACAUGAGGAUCACCCAUGUUAGGAUAUUGUGGUGGGAACAACUGGGAAACGCACGAGAAGGGACACACA | 0.0357 µM | 0.0262 µM | – | – |
| UUAAGGGACUGAGGAUAUACAUGAAUUAUGUUUGUAGAAGGCAGAUUGUUAGUUUAUUCACUAUACAUGAGGAUCACCCAUGUU | 0.0251 µM | 0.0206 µM | – | – |
| UUAAUCAUGUAGAAGGACGGAUAUUAAGAGAACGUAGGAUAUACAGAAGACAUGAGGAUCACCCAUGUGAACAUGGUACAUAGG | 0.241 µM | 0.0625 µM | – | – |
| UUAAUUAAUUAAUUGCAGUUUACAUGAGGAUCACCCAUGUAUAAGGAUAUCGUCAGGAAUACUGACGAGAAGGUAUACAUCUGC | 0.019 µM | 0.0318 µM | – | – |
| UUACAGGUUUAAGGCGUUCCCAGACAUGAGGAUCACCCAUGUAGAAGGACCGUAAGAAAUUUUCGGUAGGAUAUACAUUAAGGG | 0.0286 µM | 0.0292 µM | – | – |
| UUACAGUGCGGGUAGGAUAUGUAGGGUGGUACAUGAGGAUCACCCAUGUAUCCACCCUUCGACCGGCAGAAGGGCCUGUCACUGC | – | – | 0.0143 µM | 0.0143 µM |
| UUACUACAUGAGGAUCACCCAUGUCAGGAUAUUGUAUAUGCCUUGGAAUACGUGUUUACAAGAAGGGACUAUAU | 0.0241 µM | 0.0254 µM | – | – |

| Sequence | apparent Kd [1] | apparent Kd [2] | apparent Kd [3] | apparent Kd [4] |
| --- | --- | --- | --- | --- |
| UUACUAUAACAGAAGGGUAGAUAGUAUAUAAAUGCAGGAUAUGUUACAUGAGGAUCACCCAUGUUUCACCCACAUGAGGAUCAC | 0.0285 µM | 0.0407 µM | – | – |
| UUACUAUUGGAGAAGGGUCCAUCAUAUAGAAGGACAGGAUAUCCAACAUGAGGAUCACCCAUGUGUCACCCAUAUGAGGAUCAC | 0.0414 µM | 0.0822 µM | – | – |
| UUACUAUUGGAGAAGGGUCGAUCAUAUAGAAUGACAGGAUAUCCAACAUGAGGAUCACCCAUGUGUCACCCAUAUGAGGAUCAC | 0.0343 µM | 0.0524 µM | – | – |
| UUACUCAUGUAAGGAUAUGCAGCCGUUUCGGCUGCAGAAGGUACUAUAAUACAUGAGGAUCACCCAUGUCUUUUUAAAUUAGAC | – | – | 0.111 µM | 0.0497 µM |
| UUAGAGGAUUAAGGAUAUGCAGAGAGAUUAUGCGCGUCGCGCACAUGAGGAUCACCCAUGUAAGAGCAGAAGGUAACUAUGAUC | 0.0228 µM | 0.0164 µM | – | – |
| UUAGGACAUGAGGAUCACCCAUGUGAGGAUAUGCUGCAGGGAGGUCCCAGCAAUAUUCGUAGAAGGCAUAAGGG | 0.221 µM | 0.177 µM | – | – |
| UUAUAAAAGCAGAAGGGCCGAUUAAGGAUCCGCAUGGCGCUGGACAUGAGGAUCACCCAUGUAAGGCAGGAUAUGCAAAAUAAG | 0.458 µM | 0.0248 µM | – | – |
| UUAUAAAGUGUGAGGAUAUGCUGGUCGAUAGAUCAGCAGAAGGCACAUGAGGAUCACCCAUGUAAUAUAUUUUU | 0.048 µM | 0.239 µM | – | – |
| UUAUACAUGAGGAUCUCCCAUGACAUGAGGAUCACCCAUGUGCAGGAUAUACGUGUUAUAAUAUAGUAGAAGGGCAGUCUAUGU | 0.0272 µM | 0.0665 µM | – | – |
| UUAUACGCUGAGGAUAUUAUCACUGAGAGGUGAUGAGAAGGCGGUACAUGAGGAUCACCCAUGUCUAUGGGCAG | 0.282 µM | 0.24 µM | – | – |
| UUAUACGUUGAGGAUAUGCGACUUAGUAUAGUUGUAGAAGGCGAUACAUGAGGAUCACCCAUGUUUAUGGGCAU | 0.22 µM | 0.3 µM | – | – |
| UUAUAUAGGUAGGAUAUCGAUUUUAAUUAUUUUCGAGAAGGGUCAACAUGAGGAUCACCCAUGUCAGCAUGUAU | 0.0587 µM | 0.0491 µM | – | – |
| UUAUGAGAGCAGGAUAUCUUAUUUUUUUUUUAUAGAGAAGGGCUCACAUGAGGAUCACCCAUGUGGUCCUAGAU | 0.0325 µM | 0.0525 µM | – | – |
| UUAUGAGCGAUAGGAUAUACUGAGAUUGAAUGGGUAGAAGGAUCAAUUGUGUGGAAGACAUGAGGAUCACCCAUGUUACGGGCC | – | – | 0.104 µM | 0.337 µM |
| UUAUGGAGGUAGGAUAUCAUGACGUCUUAGUUGUGAGAAGGGCUUACAUGAGGAUCACCCAUGUGGUGUUUUUG | 0.584 µM | 0.192 µM | – | – |
| UUAUUUAGGUAGGAUAUCGAUAUUAUUCCCUAUCGAGAAGGGUCUACAUGAGGAUCACCCAUGUUAGCAUGUUU | 0.0223 µM | 0.0222 µM | – | – |
| UUAUUUAUACAAGGAUAUCUAUUGUUAAUUCGACUUACAUGAGGAUCACCCAUGUUUUUAUGUUUAGAGAAGGUGUAAUUUCUG | – | – | 0.0258 µM | 0.0264 µM |
| UUAUUUAUACAAGGAUAUCUAUUGUUAAUUCGACUUACAUGAGGAUCACCCAUGUUUUUAUGUUUAGAGAAGGUGUAUUUUCAG | – | – | 0.0904 µM | 0.0519 µM |
| UUCACGUCAGGAUAUCCAUAUUUCCGAAAUAACGGUACUUUGGAGAAGGGACAUGAGGAUCACCCAUGUCCUCG | – | 0.0401 µM | – | – |

| Sequence | apparent Kd [1] | apparent Kd [2] | apparent Kd [3] | apparent Kd [4] |
| --- | --- | --- | --- | --- |
| UUCACGUUAGUAGGAUAUCCGACAUGAGGAUCACCCAUGUCAACAUGGCUCUAGGGAAGUUGUUAGGAGAAGGGCUUUUAAAUA | – | – | 0.0119 µM | 0.0103 µM |
| UUCAGCUCGUGAGGAUAUACAUGUGCUGGAAACAGCACUAAAGAUUUCACAUGAGGAUCACCCAUGUAGAAGGCACGAGCUGAG | 0.0162 µM | 0.0394 µM | – | – |
| UUCAGCUCGUGAGGAUAUACAUGUGCUGGAAACAGCACUAAUUAAUUCACAUGAGGAUCACCCAUGUAGAAGGCACGAGCUGAG | 0.0157 µM | 0.0181 µM | – | – |
| UUCAGGGAUCAAGGAUAUCUAUACUCAUGCGGACAUGAGGAUCACCCAUGUUGAUUACCCAUGAGGGAGAAGGUGAACAUGAGG | – | – | 0.0313 µM | 0.0187 µM |
| UUCAUCAAGGAAGGAUAUCUAUAUCCAACAUGAGGAUCACCCAUGUUGAGGAUCACCCAUGUAAAGGAGAAGGUUCAUAUAACU | – | – | 0.0581 µM | 0.0507 µM |
| UUCAUGUGAGGAUAUAGUACUCCUUCUAUUAUUUUUGAGUAUUAGAAGGCACAUGAGGAUCACCCAUGUAGUAC | 0.0281 µM | 0.0469 µM | – | – |
| UUCAUGUGAGGAUAUCAGUAGUAAAAAAAUAAAAUUACUACUGAGAAGGCACAUGAGGAUCACCCAUGUCCUUC | 0.0625 µM | 0.0408 µM | – | – |
| UUCAUGUGAGGAUAUGCGGCGUCAGGUGGGCCUGUCGCUGAGCAGAAGGCACAUGAGGAUCACCCAUGUGCUCC | 0.0317 µM | 0.0625 µM | – | – |
| UUCAUGUGAGGAUAUGUGAUCUGCUUUCUGUGUAGAUGAUCACAGAAGGCACAUGAGGAUCACCCAUGUAGAUC | 0.103 µM | 0.0794 µM | – | – |
| UUCAUGUGAGGAUAUGUGUACUGUUUUUUGUUUAGAUGUACACAGAAGGCACAUGAGGAUCACCCAUGUAGUAC | 0.0495 µM | 0.0204 µM | – | – |
| UUCCUACAUGAGGAUCACCCAUGUCAGGAUAUCUCCUCGUCGCCAAUGGGCGACGAAUAGAGAAGGGACAGGAA | 0.015 µM | 0.0167 µM | – | – |
| UUCGAGCCAAGGCUCGCGAGUACACAGGAUAUGGAAAGUCACAUGAGGAUCACCCAUGUCCAAAACCAGAAGGGUGAGACUAAG | – | – | – | 0.0704 µM |
| UUCGUGCAGCUUUGCUGUACGCGUACAUGAGGAUCACCCAUGUAGGAUAUGGUACGCUUUGCGUGCUAGAAGGAUAUGGAAAGG | 0.0147 µM | 0.0166 µM | – | – |
| UUCGUGCAGCUUUGCUGUACGCGUACAUGAGGAUCACCCAUGUAGGAUAUGGUAGGCUUUGUUUACUAGAAGGAUAGUGUGAUC | 0.14 µM | 0.0458 µM | – | – |
| UUCUAGCUCACAGGAUAUGGGUAUCGACGAUGCCCAGAAGGGUGAUUUGGCACAUGAGGAUCACCCAUGUGGGCGCUUGAAUAU | – | – | 0.045 µM | 0.098 µM |
| UUCUUUACCUAGGAUAUCUUCGGUACGGUCCGGAGAGAAGGAGGUACAUGAGGAUCACCCAUGUCCCUCUGAAA | 0.0126 µM | 0.0136 µM | – | – |
| UUGAGGAAUUAAGGAUAUUGAGUACAUAUGUUUAACAUGAGGAUCACCCAUGUGGGUUGCGGUAUCGAGAAGGUAAAUUACAAG | – | – | 0.129 µM | 0.133 µM |
| UUGAGGUGCAAGAAGGGUCACAUGAGGAUCACCCAUGUCAUGUGAAGUCUCGAGAUUUUAUAUGGAUAGGAUAUUGCACCGAAC | – | – | 0.197 µM | 0.0982 µM |
